This passage reports IC50 results from ChEMBL document CHEMBL1131326, “Design, synthesis, and antiviral evaluations of 1-(substituted benzyl)-2-substituted-5,6-dichlorobenzimidazoles as nonnucleoside analogues of 2,5,6-trichloro-1-(beta-D-ribofuranosyl)benzimidazole” (J Med Chem, 1998).

SMILES strings stand for the structures.

The test system of the first experiment is CEM-SS. Description: Cytotoxicity against CEM-SS cells in terms of incorporation of [3H]dThd. The class given is functional, cell-based. The note with it: Homo sapiens. The gist of the method:
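DNA synthesis in CEM-SS cells measured as uptake of [³H]dThd into total acid-precipitable material; results averaged from duplicate experiments.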
The term IC50 denotes the concentration needed to halve the response being measured. High values mean weaker potency in that assay, low ones greater potency in that assay. Turning to `Clc1cccc(Cn2c(Br)nc3cc(Cl)c(Cl)cc32)c1`, the IC50 is greater than 100 µM.

Take `COc1ccc(Cn2c(N)nc3cc(Cl)c(Cl)cc32)cc1`: the IC50 was determined as 27 µM.

Take `Fc1ccc(Cn2c(Br)nc3cc(Cl)c(Cl)cc32)cc1`: the IC50 is greater than 100 µM.

Take `Cc1cccc(Cn2c(N)nc3cc(Cl)c(Cl)cc32)c1`: the IC50 was determined as 48 µM.

Turning to `Nc1nc2cc(Cl)c(Cl)cc2n1Cc1ccccc1Cl`, the IC50 came out at 36 µM.

On to `Cc1ccc(Cn2c(Br)nc3cc(Cl)c(Cl)cc32)cc1`, for which the IC50 is greater than 100 µM.

`Clc1ccc(Cn2c(Br)nc3cc(Cl)c(Cl)cc32)cc1Cl` yielded an IC50 greater than 100 µM.

`COc1ccc(Cn2c(Cl)nc3cc(Cl)c(Cl)cc32)cc1` had an IC50 greater than 100 µM.

Turning to `FC(F)(F)c1ccc(Cn2c(Cl)nc3cc(Cl)c(Cl)cc32)cc1`, the IC50 is greater than 100 µM.

In the next experiment the test system is Human immunodeficiency virus 1. Description: Activity against HIV-1 by syncytial plaque assay performed in duplicate using CEM-SS cells. The class given is functional, organism-based. Particulars: Human immunodeficiency virus 1, CEM-SS. An outline of the steps:
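Syncytial plaque assay: poly-L-lysine-adherent CEM-SS cells infected with HIV-1 strain IIIB with or without compound at selected concentrations; syncytial plaques counted at 30-fold magnification 7 days postinfection; duplicate. IC50 from linear regression of percent inhibition against log concentration.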
Turning to `Clc1cccc(Cn2c(Br)nc3cc(Cl)c(Cl)cc32)c1`, the IC50 was greater than 100 µM.

The compound `COc1ccc(Cn2c(N)nc3cc(Cl)c(Cl)cc32)cc1` gave a half-maximal inhibitory concentration (IC50) of 12 µM.

`Fc1ccc(Cn2c(Br)nc3cc(Cl)c(Cl)cc32)cc1` had an IC50 of 30 µM.

`Cc1cccc(Cn2c(N)nc3cc(Cl)c(Cl)cc32)c1` gave an IC50 of 12 µM.

The compound `Nc1nc2cc(Cl)c(Cl)cc2n1Cc1ccccc1Cl` displayed an IC50 of 6 µM.

On to `Cc1ccc(Cn2c(Br)nc3cc(Cl)c(Cl)cc32)cc1`, for which the IC50 was greater than 100 µM.

`Clc1ccc(Cn2c(Br)nc3cc(Cl)c(Cl)cc32)cc1Cl`: the IC50 was greater than 100 µM.

Consider `COc1ccc(Cn2c(Cl)nc3cc(Cl)c(Cl)cc32)cc1`, for which the IC50 came out at 26 µM.

As to `FC(F)(F)c1ccc(Cn2c(Cl)nc3cc(Cl)c(Cl)cc32)cc1`, the IC50 was greater than 100 µM.

For another experiment, the system named is Human betaherpesvirus 5. Kind of experiment: Antiviral activity against human cytomegalovirus (HCMV) by plaque reduction assay. The class given is functional, organism-based.
Settings: not given
An outline of the steps: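 HFF monolayers infected with about 100 pfu/cm² of HCMV Towne (isolate Po); after adsorption, compound in growth medium added to duplicate wells at four to eight concentrations.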
In general terms: Plaque reduction counts the foci of infection that form in a cell layer.
The compound `Clc1cc2nc(Br)n(CCc3ccccc3)c2cc1Cl` yielded an IC50 greater than 100 µM.

On to `Clc1cc2nc(Cl)n(CCc3ccccc3)c2cc1Cl`, for which the IC50 was greater than 100 µM.

The compound `Clc1cccc(Cn2c(Br)nc3cc(Cl)c(Cl)cc32)c1` had an IC50 greater than 100 µM.

Compound `COc1ccc(Cn2c(N)nc3cc(Cl)c(Cl)cc32)cc1` gave an IC50 greater than 100 µM.

Compound `Clc1cc2nc(Cl)n(Cc3ccccc3)c2cc1Cl` gave an IC50 greater than 100 µM.

Consider `Nc1nc2cc(Cl)c(Cl)cc2n1Cc1ccccc1`, for which the IC50 worked out at 37 µM.

On to `Fc1ccc(Cn2c(Br)nc3cc(Cl)c(Cl)cc32)cc1`, for which the IC50 is greater than 100 µM.

Compound `Cc1cccc(Cn2c(N)nc3cc(Cl)c(Cl)cc32)c1` showed an IC50 greater than 100 µM.

`Nc1nc2cc(Cl)c(Cl)cc2n1Cc1ccccc1Cl` came in with an IC50 of 32 µM.

Compound `Cc1ccc(Cn2c(Br)nc3cc(Cl)c(Cl)cc32)cc1` displayed an IC50 greater than 100 µM.

Compound `Clc1ccc(Cn2c(Br)nc3cc(Cl)c(Cl)cc32)cc1Cl` showed an IC50 greater than 100 µM.

With `COc1ccc(Cn2c(Cl)nc3cc(Cl)c(Cl)cc32)cc1`, the concentration for half-maximal inhibition (IC50) is greater than 100 µM.

Compound `FC(F)(F)c1ccc(Cn2c(Cl)nc3cc(Cl)c(Cl)cc32)cc1` came in with an IC50 greater than 100 µM.

In the case of `CC(C)Nc1nc2cc(Cl)c(Cl)cc2n1Cc1ccccc1`, it took 22 µM to reach half-maximal inhibition (IC50).

The next experiment concerns Human alphaherpesvirus 1. Description: Antiviral activity against herpes simplex virus type-1 (HSV-1). It counts as functional, organism-based.
Settings: not given
An outline of the steps: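 BSC-1 cells (10 000/well, MEM(E) + 10% calf serum) incubated overnight, then given drug in quadruplicate plus HSV-1 KOS at 100 pfu/well; 3 days at 37 °C. ELISA with HRP-conjugated rabbit anti-HSV-1 antibody, TMB substrate, stopped with H₂SO₄, absorbance at 450 and 570 nm; IC50 by regression of % absorbance reduction vs log concentration.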
Regarding `Clc1cc2nc(Br)n(CCc3ccccc3)c2cc1Cl`, the IC50 was greater than 100 µM.

On to `Clc1cccc(Cn2c(Br)nc3cc(Cl)c(Cl)cc32)c1`, for which the IC50 was 70 µM.

The compound `COc1ccc(Cn2c(N)nc3cc(Cl)c(Cl)cc32)cc1` returned an IC50 greater than 100 µM.

Take `Clc1cc2nc(Cl)n(Cc3ccccc3)c2cc1Cl`: the IC50 is greater than 100 µM.

Take `Nc1nc2cc(Cl)c(Cl)cc2n1Cc1ccccc1`: the IC50 came out at 152 µM.

`Cc1cccc(Cn2c(N)nc3cc(Cl)c(Cl)cc32)c1`: the IC50 stood at 80 µM.

In the case of `Nc1nc2cc(Cl)c(Cl)cc2n1Cc1ccccc1Cl`, the IC50 was greater than 100 µM.

In turn, `Cc1ccc(Cn2c(Br)nc3cc(Cl)c(Cl)cc32)cc1` displayed an IC50 greater than 100 µM.

On to `Clc1ccc(Cn2c(Br)nc3cc(Cl)c(Cl)cc32)cc1Cl`, for which the IC50 is greater than 100 µM.

`COc1ccc(Cn2c(Cl)nc3cc(Cl)c(Cl)cc32)cc1`: the IC50 is greater than 100 µM.

The compound `FC(F)(F)c1ccc(Cn2c(Cl)nc3cc(Cl)c(Cl)cc32)cc1` showed an IC50 greater than 100 µM.

Compound `CC(C)Nc1nc2cc(Cl)c(Cl)cc2n1Cc1ccccc1` came in with an IC50 of 50 µM.

For a further experiment, the system named is HFF. Kind of experiment: Visual cytotoxicity scored on HFF cells at a time of HCMV plaque enumeration. The class given is functional, cell-based. Particulars: Homo sapiens. The gist of the method: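 Cytotoxicity in stationary HFF cells scored by microscopic inspection of cells not affected by virus, at time of HCMV plaque enumeration, in the plaque-assay plates.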
For the compound `Clc1cc2nc(Br)n(CCc3ccccc3)c2cc1Cl`, the IC50 is greater than 100 µM.

Compound `Clc1cc2nc(Cl)n(CCc3ccccc3)c2cc1Cl` returned an IC50 greater than 100 µM.

The compound `Clc1cccc(Cn2c(Br)nc3cc(Cl)c(Cl)cc32)c1` came in with an IC50 greater than 100 µM.

Take `COc1ccc(Cn2c(N)nc3cc(Cl)c(Cl)cc32)cc1`: the IC50 is greater than 100 µM.

As for `Clc1cc2nc(Cl)n(Cc3ccccc3)c2cc1Cl`, the IC50 was greater than 100 µM.

`Nc1nc2cc(Cl)c(Cl)cc2n1Cc1ccccc1` had an IC50 of 58 µM.

`Fc1ccc(Cn2c(Br)nc3cc(Cl)c(Cl)cc32)cc1`: the IC50 was greater than 100 µM.

Regarding `Cc1cccc(Cn2c(N)nc3cc(Cl)c(Cl)cc32)c1`, the IC50 is greater than 100 µM.

Compound `Nc1nc2cc(Cl)c(Cl)cc2n1Cc1ccccc1Cl` showed an IC50 of 32 µM.

For `Cc1ccc(Cn2c(Br)nc3cc(Cl)c(Cl)cc32)cc1`, the IC50 is greater than 100 µM.

The compound `Clc1ccc(Cn2c(Br)nc3cc(Cl)c(Cl)cc32)cc1Cl` yielded an IC50 greater than 100 µM.

Turning to `COc1ccc(Cn2c(Cl)nc3cc(Cl)c(Cl)cc32)cc1`, the IC50 was greater than 100 µM.

The compound `FC(F)(F)c1ccc(Cn2c(Cl)nc3cc(Cl)c(Cl)cc32)cc1` came in with an IC50 greater than 100 µM.

`CC(C)Nc1nc2cc(Cl)c(Cl)cc2n1Cc1ccccc1`: the midpoint of inhibition, the IC50, lay at 22 µM.

In a further experiment the test system is KB. Description: Inhibition of KB cell growth determined by quadruplicate assays. It counts as functional, cell-based. The note with it: Homo sapiens. The gist of the method:
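KB cells seeded at 3000-5000/well, overnight at 37 °C, then compound in quadruplicate at six to eight concentrations for 48 h (about two doublings) in CO₂. Cells fixed in 95% ethanol, stained with 0.1% crystal violet, dye eluted with acidified ethanol and read at 570 nm; IC50 by regression vs log concentration.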
`OC[C@H]1O[C@H](n2c(Br)nc3cc(Cl)c(Cl)cc32)[C@@H](O)[C@H]1O` had an IC50 greater than 100 µM.

`Clc1cc2nc(Br)n(CCc3ccccc3)c2cc1Cl` registered an IC50 greater than 100 µM.

`Clc1cccc(Cn2c(Br)nc3cc(Cl)c(Cl)cc32)c1`: the IC50 was greater than 100 µM.

`COc1ccc(Cn2c(N)nc3cc(Cl)c(Cl)cc32)cc1` yielded an IC50 of 45 µM.

As to `Clc1cc2nc(Cl)n(Cc3ccccc3)c2cc1Cl`, the IC50 was greater than 100 µM.

For `Nc1nc2cc(Cl)c(Cl)cc2n1Cc1ccccc1`, the midpoint of inhibition, the IC50, lay at 170 µM.

`Cc1cccc(Cn2c(N)nc3cc(Cl)c(Cl)cc32)c1` displayed an IC50 of 65 µM.

In turn, `Cc1ccc(Cn2c(Br)nc3cc(Cl)c(Cl)cc32)cc1` had an IC50 greater than 100 µM.

With `Clc1ccc(Cn2c(Br)nc3cc(Cl)c(Cl)cc32)cc1Cl`, the IC50 was greater than 100 µM.

As for `COc1ccc(Cn2c(Cl)nc3cc(Cl)c(Cl)cc32)cc1`, the IC50 was greater than 100 µM.

`FC(F)(F)c1ccc(Cn2c(Cl)nc3cc(Cl)c(Cl)cc32)cc1` gave an IC50 greater than 100 µM.

Consider `CC(C)Nc1nc2cc(Cl)c(Cl)cc2n1Cc1ccccc1`, for which the IC50 amounted to 45 µM.
